Experimental data from ChEMBL document CHEMBL4350968, “Structure Guided Design, Synthesis, and Biological Evaluation of Novel Benzosuberene Analogues as Inhibitors of Tubulin Polymerization” (J Med Chem, 2019).
The source made the active and inactive calls. The rule behind the calls is not given here.

Tests used:
NCI-H460 = assay: Cytotoxicity against human NCI-H460 cells assessed as growth inhibition measured after 48 hrs by SRB assay; format: functional; conditions: NCI-H460, 48 h
Tubulin = Tubulin (Bos taurus, UniProt Q6B856+Q862L2+Q862F3); assay: Inhibition of bovine brain tubulin polymerization preincubated for 15 mins followed by GTP addition and measured for 20 mins by turbidimetry-based spectrophotometric method
Summary of the method: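 Mixtures held 10 µM purified bovine brain tubulin, 0.8 M monosodium glutamate pH 6.6, 4% DMSO and varied compound concentrations. These were preincubated 15 min at 30 °C without GTP, then chilled to 0 °C, and GTP was added to 0.4 mM final. Temperature was raised to 30 °C and turbidity followed at 350 nm for 20 min.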

SK-OV-3 = assay: Cytotoxicity against human SKOV3 cells assessed as growth inhibition measured after 48 hrs by SRB assay; format: functional; conditions: SK-OV-3, 48 h
DU-145 = assay: Cytotoxicity against human DU145 cells assessed as growth inhibition measured after 48 hrs by SRB assay; format: functional; conditions: DU-145, 48 h
Tubulin (Homo sapiens) [1] = target: T1, Tubulin (Homo sapiens) (UniProt P68371+Q9H4B7+P0DPH7+P68366+Q13509+Q71U36+P04350+Q3ZCM7+P07437+P68363+Q9BQE3+Q6PEY2+Q13885+Q9BVA1+Q9BUF5); assay: Inhibition of [3H]colchicine binding to tubulin (unknown origin) at 5 uM measured after 10 mins by beckman scintillation counting method relative to control; format: protein-complex assay
Summary of the method: (§1)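 Each 0.1 mL mix held 1.0 µM tubulin, 5.0 µM [3H]colchicine, 5% DMSO and compound at 1.0 or 5.0 µM. Stabilising components were 1.0 M monosodium glutamate pH 6.6, 0.5 mg/mL BSA, 0.1 M glucose-1-phosphate, 1.0 mM MgCl2 and 1.0 mM GTP. After 10 min at 37 °C, reactions were stopped with ice-cold water and filtered on DEAE-cellulose. Bound label was counted and percent inhibition taken versus no-inhibitor samples, correcting for filter binding without tubulin.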

Tubulin (Homo sapiens) [2] = target: T1, Tubulin (Homo sapiens); assay: Inhibition of [3H]colchicine binding to tubulin (unknown origin) measured after 10 mins by beckman scintillation counting method relative to control; format: protein-complex assay
Summary of the method: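 The 0.1 mL mix held 1.0 µM tubulin, 5.0 µM [3H]colchicine, 5% DMSO and compound at 1.0 or 5.0 µM. It also held 1.0 M monosodium glutamate (pH 6.6), 0.5 mg/mL BSA, 0.1 M glucose-1-phosphate, 1.0 mM MgCl2 and 1.0 mM GTP. After 10 min at 37 °C the reaction was stopped on ice, the mix filtered through DEAE-cellulose and counted. Percent inhibition was taken against the no-inhibitor control, corrected for label bound without tubulin.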

Tubulin (Homo sapiens) [3] = target: T1, Tubulin (Homo sapiens); assay: Inhibition of [3H]colchicine binding to tubulin (unknown origin) at 1 uM measured after 10 mins by beckman scintillation counting method relative to control; format: protein-complex assay; summary of the method: as §1
Tubulin (Homo sapiens) [4] = target: T1, Tubulin (Homo sapiens); assay: Inhibition of [3H]colchicine binding to tubulin (unknown origin) at 0.5 uM measured after 10 mins by beckman scintillation counting method relative to control; format: protein-complex assay
[5] = Toxicity in Copenhagen rat xenografted with human PC3 cells harboring DAB2IP-luc at 80 mg/kg, ip measured after 4 to 24 hrs; format: organism-based; conditions: in vivo
[6] = Toxicity in Copenhagen rat xenografted with human PC3 cells harboring DAB2IP-luc at 40 mg/kg, ip measured after 48 hrs; format: organism-based; conditions: in vivo
PC-3 [7] = assay: (§2) Induction of vascular damage in human PC3 cells harboring DAB2IP-luc xenografted in Copenhagen rat assessed as reduction in light emission at 80 mg/kg, ip measured after 4 to 24 hrs by Bioluminescence imaging analysis; format: functional, organism-based
Summary of the method: (§3)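 Male Copenhagen rats (about 6 weeks old, 100-120 g) were implanted s.c. in the right thigh with 5 X 10⁵ PC3-DAB2IP-luc cells in 30% Matrigel. Tumors were at least 1 cm in diameter before treatment. Prodrug in saline (25 mg/mL) was given IP, one rat per regimen. Under isoflurane, 120 mg/kg D-luciferin was injected s.c. fresh at baseline, 4 h and 24 h. Tumor ROI light emission was followed over about 30 min.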

PC-3 [8] = assay: Induction of vascular damage in human PC3 cells harboring DAB2IP-luc xenografted in Copenhagen rat assessed as reduction in light emission at 40 mg/kg, ip measured after 24 to 48 hrs by Bioluminescence imaging analysis; format: functional, organism-based; summary of the method: as §3
PC-3 [9] = assay: Induction of vascular damage in human PC3 cells harboring DAB2IP-luc xenografted in Copenhagen rat assessed as reduction in light emission at 40 mg/kg, ip measured after 4 hrs by Bioluminescence imaging analysis; format: functional, organism-based; summary of the method: as §3
PC-3 [10] = assay: as §2, with “10” for “80”, “ip administered 24 hrs prior to 40 mg/kg, ip dosing for 4 hrs followed by CA4P dosing at 30 mg/kg, ip and” for “ip”, “bioluminescence” for “Bioluminescence”; format: functional, organism-based; summary of the method: as §3
PC-3 [11] = assay: Induction of vascular damage in human PC3 cells harboring DAB2IP-luc xenografted in Copenhagen rat assessed as reduction in light emission at 10 mg/kg, ip administered 6 hrs prior to 40 mg/kg, ip dosing and measured after 24 hrs by bioluminescence imaging analysis; format: functional, organism-based; summary of the method: as §3
PC-3 [12] = assay: Induction of vascular damage in human PC3 cells harboring DAB2IP-luc xenografted in Copenhagen rat assessed as reduction in light emission at 10 mg/kg, ip administered 6 hrs prior to 40 mg/kg, ip dosing and measured after 4 hrs by bioluminescence imaging analysis relative to control; format: functional; design: scale not given: the % may be the effect or the level left; summary of the method: as §3
PC-3 [13] = assay: Induction of vascular damage in human PC3 cells harboring DAB2IP-luc xenografted in Copenhagen rat assessed as reduction in light emission at 10 mg/kg, ip measured after 4 to 24 hrs by Bioluminescence imaging analysis; format: functional, organism-based; summary of the method: as §3

## COc1ccc2c(c1O)CCCCC2(O)c1cc(OC)c(OC)c(OC)c1 (stereo not given)
NCI-H460
  GI50: 173 nM
Tubulin
  IC50: > 20 µM
SK-OV-3
  GI50: 394 nM
DU-145
  GI50: 33 nM

## COc1ccc(/C=C\c2cc(OC)c(OC)c(OC)c2)cc1O [COMBRETASTATIN A4]
NCI-H460
  GI50: 2.23 nM
SK-OV-3
  GI50: 4.55 nM
DU-145
  GI50: 3.27 nM

## CCOC(=O)c1c(OC)ccc2c1CCCC=C2c1cc(OC)c(OC)c(OC)c1
NCI-H460
  GI50: 353 nM
Tubulin
  IC50: 1 µM
SK-OV-3
  GI50: 299 nM
DU-145
  GI50: 631 nM
Tubulin (Homo sapiens) [1]
  inhibition: 47%

## COCCOCCOc1c(OC)ccc2c1CCCC=C2c1cc(OC)c(OC)c(OC)c1
NCI-H460
  GI50: 1900 nM
Tubulin
  IC50: > 20 µM
SK-OV-3
  GI50: 6520 nM
DU-145
  GI50: 5660 nM

## COc1cc(C2=CC(O)CCc3c2ccc(OC)c3OC)cc(OC)c1OC (stereo not given)
NCI-H460
  GI50: 432 nM
Tubulin
  IC50: 3.8 µM
SK-OV-3
  GI50: 263 nM
DU-145
  GI50: 439 nM
Tubulin (Homo sapiens) [1]
  inhibition: 28%

## COc1ccc2c(c1C=O)CCCC=C2c1cc(OC)c(OC)c(OC)c1
NCI-H460
  GI50: 84.7 nM
Tubulin
  IC50: 3.2 µM
SK-OV-3
  GI50: 57.2 nM
DU-145
  GI50: 40.2 nM
Tubulin (Homo sapiens) [1]
  inhibition: 61%

## COc1ccc(/C=C\c2cc(OC)c(OC)c(OC)c2)cc1OP(=O)(O)O [FOSBRETABULIN DISODIUM]
NCI-H460
  GI50: 1.94 nM
SK-OV-3
  GI50: 1.19 nM
DU-145
  GI50: 3.23 nM

## COc1cccc2c1C(=O)c1c(O)c3c(c(O)c1C2=O)C[C@@](O)(C(=O)CO)C[C@@H]3O[C@H]1C[C@H](N)[C@H](O)[C@H](C)O1 [DOXORUBICIN]
NCI-H460
  GI50: 123 nM
SK-OV-3
  GI50: 78.9 nM
DU-145
  GI50: 134 nM

## COc1ccc2c(c1O)CCCC(O)C2(O)c1cc(OC)c(OC)c(OC)c1 (stereo not given)
NCI-H460
  GI50: 3860 nM
Tubulin
  IC50: > 20 µM
SK-OV-3
  GI50: 3030 nM
DU-145
  GI50: 4040 nM
Tubulin (Homo sapiens) [1]
  inhibition: 0%

## COc1ccc2c(c1O)CCC(NC(C)=O)C=C2c1cc(OC)c(OC)c(OC)c1 (stereo not given)
NCI-H460
  GI50: 334 nM
DU-145
  GI50: 1200 nM
Tubulin (Homo sapiens) [1]
  inhibition: 0.4%

## COc1ccc2c(c1CO)CCCC=C2c1cc(OC)c(OC)c(OC)c1
NCI-H460
  GI50: 62.8 nM
Tubulin
  IC50: 0.63 µM
Tubulin (Homo sapiens) [1]
  inhibition: 76%

## COc1cc(C2(O)C=CCCc3c2ccc(OC)c3OC)cc(OC)c1OC (stereo not given)
NCI-H460
  GI50: 70500 nM
Tubulin
  IC50: > 20 µM
SK-OV-3
  GI50: 27200 nM
DU-145
  GI50: 26000 nM
Tubulin (Homo sapiens) [1]
  inhibition: 0%

## COc1cc(C2CCc3c(ccc(OC)c3OC)C(=O)C2)cc(OC)c1OC (stereo not given)
NCI-H460
  GI50: 2000 nM
Tubulin
  IC50: > 20 µM
SK-OV-3
  GI50: 5770 nM
DU-145
  GI50: 4450 nM
Tubulin (Homo sapiens) [1]
  inhibition: 0%

## CC(=O)O[C@H]1C(=O)[C@@]2(C)[C@H]([C@H](OC(=O)c3ccccc3)[C@]3(O)C[C@H](OC(=O)[C@H](O)[C@@H](NC(=O)c4ccccc4)c4ccccc4)C(C)=C1C3(C)C)[C@]1(OC(C)=O)CO[C@@H]1C[C@@H]2O [PACLITAXEL]
NCI-H460
  GI50: 1.76 nM
SK-OV-3
  GI50: 1.34 nM
DU-145
  GI50: 1.47 nM
Tubulin (Homo sapiens) [2]
  inhibition: inactive

## COc1ccc2c(c1O)CCCC(=O)C2(O)c1cc(OC)c(OC)c(OC)c1 (stereo not given)
NCI-H460
  GI50: 47.6 nM
Tubulin
  IC50: 1.2 µM
SK-OV-3
  GI50: 31.4 nM
DU-145
  GI50: 141 nM
Tubulin (Homo sapiens) [1]
  inhibition: 72%

## COc1ccc2c(c1C)CCCC(Br)=C2c1cc(OC)c(OC)c(OC)c1
NCI-H460
  GI50: 449 nM
Tubulin
  IC50: 4.9 µM
SK-OV-3
  GI50: 312 nM
DU-145
  GI50: 423 nM
Tubulin (Homo sapiens) [3]
  inhibition: 35%

## COc1ccc2c(c1O)CCCC=C2c1cc(OC)c(OC)c(OC)c1
Tubulin
  IC50: 0.85 µM
Tubulin (Homo sapiens) [3]
  inhibition: 73%
Tubulin (Homo sapiens) [1]
  inhibition: 95%

## COc1ccc2c(c1O)CCCC(Br)=C2c1cc(OC)c(OC)c(OC)c1
NCI-H460
  GI50: 35.3 nM
Tubulin
  IC50: 0.39 µM
SK-OV-3
  GI50: 22.1 nM
DU-145
  GI50: 36.2 nM
Tubulin (Homo sapiens) [1]
  inhibition: 88%

## COc1ccc2c(c1C#N)CCC=C2c1cc(OC)c(OC)c(OC)c1
NCI-H460
  GI50: 60.5 nM
Tubulin
  IC50: 0.37 µM
SK-OV-3
  GI50: 38.4 nM
DU-145
  GI50: 25.2 nM
Tubulin (Homo sapiens) [1]
  inhibition: 73%

## COc1ccc2c(c1O)CC=CC=C2c1cc(OC)c(OC)c(OC)c1
NCI-H460
  GI50: 58.1 nM
Tubulin
  IC50: 0.48 µM
Tubulin (Homo sapiens) [4]
  inhibition: 68%
Tubulin (Homo sapiens) [1]
  inhibition: 95%

## COc1cc(C2=CC=CCc3c2ccc(OC)c3OP(=O)([O-])[O-])cc(OC)c1OC.[Na+].[Na+]
[5]
  Activity: Non-Toxic
[6]
  Activity: Non-Toxic
PC-3 [7]
  Activity: inactive
PC-3 [8]
  Activity: inactive
PC-3 [9]
  Activity: Active
PC-3 [10]
  Activity: Active
PC-3 [11]
  Activity: inactive
PC-3 [12]
  Activity: 95%
PC-3 [13]
  Activity: inactive
NCI-H460
  GI50: 29.1 nM
Tubulin
  IC50: 16 µM
Tubulin (Homo sapiens) [1]
  inhibition: 45%

## COc1cc(C2=CCCCc3c2ccc(OC)c3OCCO)cc(OC)c1OC
NCI-H460
  GI50: 855 nM
Tubulin
  IC50: > 20 µM
SK-OV-3
  GI50: 3220 nM
DU-145
  GI50: 3760 nM

## COc1ccc2c(c1C#N)CCCC=C2c1cc(OC)c(OC)c(OC)c1
NCI-H460
  GI50: 434 nM
Tubulin
  IC50: 1.1 µM
SK-OV-3
  GI50: 64.8 nM
DU-145
  GI50: 860 nM
Tubulin (Homo sapiens) [1]
  inhibition: 62%
